Assay results as given in PubChem BioAssay.
Calls of active or inactive are those of the source.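 How the source made its calls, unless noted: active means viability at or below 10% of carrier control in both of two separate runs; inconclusive means viability at or below 10% in only one of the two runs; inactive means the rest.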

How the values were obtained:
[1] = reducers of endogenous Her2 protein level, primary screen, SKBR3 breast tumor cells, AlphaScreen, ATP viability (AID 461;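 active means Her2 level under about 52% in both replicate screens, with viability over 70% of control, limit read from the data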;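 on Her2 level: lower value means less Her2 protein in the cells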;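 on viability: percent of carrier control wells set as 100% viability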); details: 18-24 h, measured here: SKBR3 viability, ATP luminescence, at 10 µM
[2] = target: Receptor tyrosine-protein kinase erbB-2 (Homo sapiens) (UniProt P04626); experiment: as above; details: 18-24 h, at 10 µM, stronger effect = lower value
Sequence of Receptor tyrosine-protein kinase erbB-2 (Homo sapiens) (P04626 whole entry, looked up): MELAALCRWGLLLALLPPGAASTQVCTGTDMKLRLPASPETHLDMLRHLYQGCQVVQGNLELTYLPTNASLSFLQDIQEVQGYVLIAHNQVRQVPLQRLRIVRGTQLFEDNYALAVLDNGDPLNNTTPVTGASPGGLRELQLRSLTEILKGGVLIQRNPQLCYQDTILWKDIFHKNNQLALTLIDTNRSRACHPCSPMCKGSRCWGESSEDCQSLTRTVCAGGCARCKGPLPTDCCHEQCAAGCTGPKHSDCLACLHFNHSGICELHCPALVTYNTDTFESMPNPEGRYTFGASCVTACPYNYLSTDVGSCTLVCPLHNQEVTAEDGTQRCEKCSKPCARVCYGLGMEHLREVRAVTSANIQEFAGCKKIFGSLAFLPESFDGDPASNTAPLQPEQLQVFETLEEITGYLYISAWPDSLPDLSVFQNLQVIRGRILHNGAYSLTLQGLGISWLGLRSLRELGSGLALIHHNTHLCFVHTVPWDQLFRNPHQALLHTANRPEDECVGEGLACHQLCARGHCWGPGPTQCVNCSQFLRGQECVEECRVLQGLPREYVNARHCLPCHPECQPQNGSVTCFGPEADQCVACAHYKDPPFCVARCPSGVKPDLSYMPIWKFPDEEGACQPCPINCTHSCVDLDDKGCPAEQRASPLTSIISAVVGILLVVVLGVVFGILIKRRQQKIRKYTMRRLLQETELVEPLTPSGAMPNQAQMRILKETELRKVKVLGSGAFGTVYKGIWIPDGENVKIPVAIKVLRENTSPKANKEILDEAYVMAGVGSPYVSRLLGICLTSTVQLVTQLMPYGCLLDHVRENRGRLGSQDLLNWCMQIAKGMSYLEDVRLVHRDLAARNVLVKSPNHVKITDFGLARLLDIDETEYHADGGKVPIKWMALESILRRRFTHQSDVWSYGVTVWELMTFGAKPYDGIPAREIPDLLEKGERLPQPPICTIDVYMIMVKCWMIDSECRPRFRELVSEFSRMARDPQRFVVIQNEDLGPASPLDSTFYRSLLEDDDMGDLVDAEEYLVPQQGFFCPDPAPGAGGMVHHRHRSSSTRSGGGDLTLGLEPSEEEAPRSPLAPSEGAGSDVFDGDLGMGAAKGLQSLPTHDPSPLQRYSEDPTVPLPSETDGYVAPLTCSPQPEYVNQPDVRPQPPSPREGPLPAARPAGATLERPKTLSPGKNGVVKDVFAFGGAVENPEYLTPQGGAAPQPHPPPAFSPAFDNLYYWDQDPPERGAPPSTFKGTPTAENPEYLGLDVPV

[3] = SK-BR-3 cell growth inhibitors, pilot screen, 24 h, human (AID 572); details: SK-BR-3 viability, CellTiter-Glo luminescence, at 10 µM, stronger effect = lower value;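 further: compound exposure lasted between 18 and 24 h rather than exactly 24 h; 100% = carrier-treated control wells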
[4] = HUVEC growth inhibition – cell-based, human, primary screen (AID 575;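 active means viability at or below 30% in both replicate assays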;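 further: 100% = median of untreated cell wells with 0.1% DMSO on each plate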); details: HUVEC proliferation, CellTiter-Glo luminescence, 72 h; at 10 µM; stronger effect = lower value
Outline: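 System: primary human umbilical vein endothelial cells; Quantity: 1250 endothelial cells in each well; Buffer or medium: supplemented EBM, 2% fetal bovine serum; Doses: one dose, 10 µM final, 0.1% DMSO; Incubation: 72 h compound incubation; Technique: ATP-based CellTiter-Glo luminescent read; Evaluation: percent of median DMSO-control luminescence; Controls: vehicle and MePR control wells.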

[5] = growth inhibitors of H69AR lung tumor, primary screen, human, duplicate replicates (AID 580;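 active means viability at or under a set limit in both replicates, limit being median viability minus 3 SD, cut at about 48% in these data, passing the limit was not always enough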;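 further: 100% = mean luminescence of untreated wells and 0% = no signal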); details: H69AR lung tumor cells viability, ATP luminescence, 72 h; at 10 µM; stronger effect = lower value
[6] = reversal of MRP1-mediated doxorubicin resistance, pilot screen, H69AR cells, doxorubicin co-treatment (AID 601;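 active means viability loss from added drug above about 55%, and viability with drug at most 40%, in both replicates, limit read from the data, passing the limit was not always enough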); details: CellTiter-Glo, 72 h, at 10 µM; for differential viability (reversal): stronger effect = higher value
[7] = 384-well plate pilot, post-Golgi transport modulator project, inhibition of yeast transport mutant growth (AID 636; in the data active means inhibition above about 31%); details: absorbance 615 nm, about 18 h, stronger effect = higher value
[8] = growth suppression of yeast trafficking mutant, preliminary HTS, modulators of trafficking downstream of Golgi apparatus project, 1536-format plate, OD 615 nm (AID 637; in the data active means inhibition above about 30%); details: yeast transport mutant growth, absorbance 615 nm, 18 h; stronger effect = higher value
[9] = H69AR cells + 2 uM doxorubicin, measured here: viability with 2 uM doxorubicin, stronger effect = lower value
[10] = H69AR cells, compound alone cytotoxicity

Row | SMILES | viability [1] [%] | Her2 level [2] | viability [3] | viability [4] | viability [5] | differential viability (reversal) ([6]; H69AR cells + 2 uM doxorubicin) | viability [6, 9] [%] | viability [6, 10] [%] | inhibition [7] | inhibition [8]
1 | COc1ccc(OCCOC(=O)c2cccs2)cc1 | 97.5 | 92% (inactive) | 97.5% (inactive) | 111% (inactive) | 109% (inactive) | 19% (inactive) | 89.5 | 109 | -6.22% (inactive) | 5.24% (inactive)
2 | O=C(O)Cn1cc(C(=O)c2ccco2)c2ccccc21 | 95 | 100% (inactive) | 95% (inactive) | 105% (inactive) | 85.5% (inactive) | -4.73% (inactive) | 90.3 | 85.5 | -0.52% (inactive) | 3.61% (inactive)
3 | c1ccc(CN2C3=NCCCN3c3ccccc32)cc1 | 79 | 84% (inactive) | 79% (inactive) | 82.9% (inactive) | 91.2% (inactive) | 8.3% (inactive) | 83 | 91.2 | -1.43% (inactive) | -3.65% (inactive)
4 | Cc1ccc(S(=O)(=O)Cn2nnnc2CN(Cc2ccco2)CC2CCCO2)cc1 (stereo not given) | 90 | 96.5% (inactive) | 90% (inactive) | 110% (inactive) | 83.3% (inactive) | -0.665% (inactive) | 84 | 83.3 | -2.53% (inactive) | 44.8% (active)
5 | CC(NC(=O)COc1ccccc1)C(=O)NC1=NCCS1 (stereo not given) | 89 | 124% (inactive) | 89% (inactive) | 88.8% (inactive) | 94.4% (inactive) | 3.6% (inactive) | 90.8 | 94.4 | -4.36% (inactive) | -11.8% (inactive)
6 | CN(Cc1cccs1)C(=O)CCc1ccc(S(=O)(=O)N2CCOCC2)cc1 | 97.5 | 116% (inactive) | 97.5% (inactive) | 111% (inactive) | 87.4% (inactive) | -10.2% (inactive) | 97.6 | 87.4 | -5.06% (inactive) | -12.5% (inactive)
7 | Cn1c(=O)c2c(-c3ccccc3)n(CCCN3CCOCC3)cc2n(C)c1=O | 77.5 | 98.5% (inactive) | 77.5% (inactive) | 69.7% (inactive) | 82.2% (inactive) | 10.4% (inactive) | 71.9 | 82.2 | 2.21% (inactive) | -4.29% (inactive)
8 | CCCOc1cc(C)c(S(=O)(=O)N2CCN(C)CC2)cc1C | 89 | 99% (inactive) | 89% (inactive) | 104% (inactive) | 95.2% (inactive) | 2.26% (inactive) | 92.9 | 95.2 | -1.58% (inactive) | 5.41% (inactive)
9 | COc1ccc2ccccc2c1CN1CCN(C)CC1 | 97 | 94.5% (inactive) | 97% (inactive) | 75.1% (inactive) | 104% (inactive) | 7.19% (inactive) | 96.6 | 104 | 1.43% (inactive) | -0.66% (inactive)
10 | Cc1ccccc1NC(=O)C1Cc2ccccc2C(=O)O1 (stereo not given) | 134 | 112% (inactive) | 134% (inactive) | 116% (inactive) | 98.7% (inactive) | 7.54% (inactive) | 91.2 | 98.7 | -4.93% (inactive) | 3.23% (inactive)
11 | COc1ccc2[nH]c(=O)c(CN(CCO)S(=O)(=O)c3ccc4c(c3)OCCO4)cc2c1 | 85 | 97.5% (inactive) | 85% (inactive) | 99.8% (inactive) | 94% (inactive) | 6.97% (inactive) | 87 | 94 | -5.07% (inactive) | -2.3% (inactive)
12 | CCOC(=O)c1[nH]c(=O)c2ccccc2c1O | 106 | 94.5% (inactive) | 106% (inactive) | 95.8% (inactive) | 90.8% (inactive) | -0.03% (inactive) | 90.8 | 90.8 | -10% (inactive) | -8.41% (inactive)
13 | COc1ccc2c(=O)c3c(=O)n(Cc4ccco4)c(C(C)C)nc3oc2c1 | 96 | 93% (inactive) | 96% (inactive) | 101% (inactive) | 99.4% (inactive) | 9.28% (inactive) | 90.1 | 99.4 | -3.73% (inactive) | -9.52% (inactive)
14 | O=C(NCc1cccs1)c1cc2c(s1)-c1ccccc1OC2 | 96 | 91.5% (inactive) | 96% (inactive) | 76.8% (inactive) | 94.8% (inactive) | 5.04% (inactive) | 89.7 | 94.8 | -5.2% (inactive) | 3.77% (inactive)
15 | Cc1c(C(=O)O)oc2ccc(S(=O)(=O)NCCC3=CCCCC3)cc12 | 100 | 98.5% (inactive) | 100% (inactive) | 95.9% (inactive) | 101% (inactive) | 6.48% (inactive) | 94.3 | 101 | -3.16% (inactive) | -9.52% (inactive)
